# Measured values as given in ChEMBL document CHEMBL2046419, “Antibacterial anthraquinone derivatives from a sea anemone-derived fungus Nigrospora sp” (J Nat Prod, 2012).
# How the values were obtained:
# [1] = system: Staphylococcus albus; assay: Antibacterial activity against Staphylococcus albus ATCC 8799 after 24 hrs by serial dilution technique; conditions: ATCC 8799, 24 h
# [2] = system: Bacillus cereus; assay: Antibacterial activity against Bacillus cereus ACCC 11077 after 24 hrs by serial dilution technique; format: functional; conditions: ACCC 11077, 24 h
# [3] = system: Vibrio parahaemolyticus; assay: Antibacterial activity against Vibrio parahaemolyticus ATCC 17802 after 24 hrs by serial dilution technique; format: functional; conditions: ATCC 17802, 24 h
# [4] = system: Bacillus subtilis; assay: Antibacterial activity against Bacillus subtilis ATCC 6633 after 24 hrs by serial dilution technique; format: functional; conditions: ATCC 6633, 24 h
# [5] = system: Vibrio anguillarum; assay: Antibacterial activity against Vibrio anguillarum ATCC 19019 after 24 hrs by serial dilution technique; format: functional; conditions: ATCC 19019, 24 h
# [6] = system: Micrococcus; assay: Antibacterial activity against Micrococcus tetragenus ATCC 13623 after 24 hrs by serial dilution technique; format: functional; conditions: ATCC 13623, 24 h
# [7] = system: Staphylococcus aureus; assay: Antibacterial activity against Staphylococcus aureus ATCC 27154 after 24 hrs by serial dilution technique; format: functional; conditions: ATCC 27154, 24 h
# [8] = system: Escherichia coli; assay: Antibacterial activity against Escherichia coli ATCC 25922 after 24 hrs by serial dilution technique; format: functional; conditions: ATCC 25922, 24 h
# [9] = system: Micrococcus luteus; assay: Antibacterial activity against Micrococcus luteus ATCC 49732 after 24 hrs by serial dilution technique; format: functional; conditions: ATCC 49732, 24 h
# [10] = system: A549; assay: Cytotoxicity against human A549 cells by MTT assay; format: functional, cell-based
# Outline: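 A549 human lung cancer cells, MTT read-out, mitomycin as positive control; IC50 reported in μM.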
# [11] = system: Bacillus cereus; assay: Ratio of ciprofloxacin MIC to compound MIC for Bacillus cereus ACCC 11077; format: functional
SMILES,MIC [1] [µM],MIC [2] [µM],MIC [4] [µM],MIC [5] [µM],MIC [6] [µM],MIC [7] [µM],MIC [8] [µM],MIC [9] [µM],MIC [3] [µM],IC50 [10] [µM],Ratio [11]
COc1cc(O)c2c(c1O)C(=O)c1cc(C)c(O)cc1C2=O,> 200,> 200,> 200,> 200,> 200,> 200,> 200,> 200,> 200,> 50,
COc1cc(O)c2c(c1OC(C)=O)C(=O)c1cc(C)c(OC(C)=O)cc1C2=O,> 200,> 200,> 200,> 200,200,> 200,> 200,200,> 200,,
CO[C@@]12[C@H](COC(N)=O)C3=C(C(=O)C(C)=C(N)C3=O)N1C[C@@H]1N[C@@H]12 [MITOMYCIN],,,,,,,,,,3,
COC1=CC(=O)c2c(O)c3c(c(O)c2C1=O)C[C@](C)(O)[C@H](OC(C)=O)[C@H]3O,> 200,3.12,> 200,> 200,3.12,> 200,> 200,> 200,> 200,2.72,
COc1cc(OC(C)=O)c2c(c1O)C(=O)c1cc(C)c(O)cc1C2=O,> 200,> 200,> 200,> 200,> 200,> 200,> 200,> 200,> 200,,
COc1cc(O)c2c(c1O)[C@H](O)[C@H]1C[C@](C)(O)[C@H](O)[C@@H](O)[C@@H]1C2=O [9ALPHA-HYDROXYHALOROSELLINIA A],> 100,12.5,12.5,3.12,3.12,0.78,1.56,> 100,3.12,41.5,
COc1cc(O)c2c(c1O)C(=O)c1cc(C)ccc1C2=O [AUSTROCORTIRUBIN],> 200,> 200,> 200,> 200,> 200,> 200,> 200,> 200,> 200,> 50,
COc1cc(O)c2c(c1O)C(=O)c1cc(C)c(OC(C)=O)cc1C2=O,> 200,50,12.5,> 200,> 200,> 200,> 200,> 200,> 200,,
COc1cc(O)c2c(c1OC(C)=O)C(=O)c1cc(C)ccc1C2=O,> 200,> 200,> 200,> 200,> 200,> 200,> 200,> 200,> 200,,
COc1cc(OC(C)=O)c2c(c1OC(C)=O)C(=O)c1cc(C)c(O)cc1C2=O,> 150,37.5,5,4.7,9.4,> 150,> 150,> 150,75,,
COc1cc(O)c2c(c1O)[C@H](O)[C@H]1C[C@](C)(O)[C@H](O)C[C@@H]1C2=O,> 100,12.5,12.5,1.56,1.56,25,6.25,25,12.5,> 50,

# Further lines, with some results ahead:
MIC [1] [µM],MIC [2] [µM],MIC [4] [µM],MIC [5] [µM],MIC [6] [µM],MIC [7] [µM],MIC [8] [µM],MIC [9] [µM],SMILES,MIC [3] [µM],IC50 [10] [µM],Ratio [11]
0.312,1.25,0.312,0.078,0.039,0.156,0.156,2.5,O=C(O)c1cn(C2CC2)c2cc(N3CCNCC3)c(F)cc2c1=O [CIPROFLOXACIN],0.078,,
5,10,0.625,2.5,1.25,2.5,2.5,20,COC1=CC(=O)c2cc3c(c(O)c2C1=O)C[C@](C)(O)[C@H](O)[C@H]3O,1.25,4.56,
50,> 200,50,> 200,> 200,> 200,> 200,> 200,COc1cc(OC(C)=O)c2c(c1O)C(=O)c1cc(C)c(OC(C)=O)cc1C2=O,> 200,,
> 100,50,> 100,25,0.78,1.56,0.78,> 100,COc1cc(O)c2c(c1O)[C@H](OC)[C@H]1C[C@](C)(O)[C@H](O)C[C@H]1C2=O,25,> 50,
3.12,3.12,3.12,3.12,3.12,3.12,1.56,200,COc1cc(O)c2c(c1O)C(=O)C1=C(C[C@@H](O)[C@@](C)(O)C1)C2=O,3.12,,
3.12,3.12,3.12,0.39,3.12,1.56,1.56,100,COC1=CC(=O)c2c(O)c3c(c(O)c2C1=O)C[C@](C)(O)[C@H](O)[C@H]3O [BOSTRYCIN],3.12,,
70,140,35,140,> 140,> 140,> 140,140,COc1cc(OC(C)=O)c2c(c1OC(C)=O)C(=O)c1cc(C)c(OC(C)=O)cc1C2=O,> 140,> 50,
100,> 200,> 200,> 200,> 200,100,> 200,> 200,COc1cc(O)c2c(c1OC(C)=O)C(=O)c1cc(C)c(O)cc1C2=O,> 200,,
2.5,0.312,0.312,1.25,0.625,1.25,1.25,10,COC1=CC(=O)c2c(cc3c(c2O)C[C@@H](O)[C@@](C)(O)C3)C1=O [NIGROSPORIN B],0.625,3.32,
200,0.0488,0.78,0.0975,0.195,> 200,> 200,100,COC1=CC(=O)c2c(O)c3c(c(O)c2C1=O)C[C@](C)(O)[C@H](OC(C)=O)C3,0.78,5.25,25
